Measurements published in ChEMBL document CHEMBL2385064, “Selective CB2 agonists with anti-pruritic activity: discovery of potent and orally available bicyclic 2-pyridones” (Bioorg Med Chem, 2013).
Active and inactive are the calls of the source. The calls are words filed in the database; no cut-off is given here.

Tests used:
Cannabinoid receptor 2 [1] = molecular target: T1, Cannabinoid receptor 2 (Homo sapiens, UniProt P34972); assay: Displacement of [3H]-CP-55,940 from human CB2 receptor expressed in CHO cell membranes
T1 sequence (P34972 whole entry): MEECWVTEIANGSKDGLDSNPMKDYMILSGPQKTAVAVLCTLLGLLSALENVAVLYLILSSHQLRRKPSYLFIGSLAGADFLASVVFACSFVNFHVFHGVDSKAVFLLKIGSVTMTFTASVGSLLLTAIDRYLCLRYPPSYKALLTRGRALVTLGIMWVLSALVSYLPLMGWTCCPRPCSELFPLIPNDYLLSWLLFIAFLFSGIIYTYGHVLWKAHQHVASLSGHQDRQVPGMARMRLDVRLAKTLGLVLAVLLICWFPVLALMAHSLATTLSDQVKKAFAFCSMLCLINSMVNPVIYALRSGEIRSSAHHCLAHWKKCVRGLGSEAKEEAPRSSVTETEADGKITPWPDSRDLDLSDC
Summary of the method: (§1)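 Competition binding against [3H]-CP-55,940 on membranes from CHO cells stably expressing recombinant human CB1 or CB2. Between-day coefficient of variation is 0.24 for CB1 and 0.53 for CB2.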

Cannabinoid receptor 2 [2] = molecular target: T1, Cannabinoid receptor 2; assay: Agonist activity at human CB2 receptor expressed in CHO cells assessed as inhibition of forskolin-induced cAMP production; type: functional, cell-based
Summary of the method: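 Functional readout is inhibition of forskolin-evoked cAMP accumulation in CHO cells expressing human CB2. IC50 determined from more than four duplicate assay points. Between-day coefficient of variation is 0.63.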

Cannabinoid receptor 1 = Cannabinoid receptor 1 (Homo sapiens, UniProt P21554); assay: Displacement of [3H]-CP-55,940 from human CB1 receptor expressed in CHO cell membranes; summary of the method: as §1
Cannabinoid receptor 1, sequence (P21554 whole entry): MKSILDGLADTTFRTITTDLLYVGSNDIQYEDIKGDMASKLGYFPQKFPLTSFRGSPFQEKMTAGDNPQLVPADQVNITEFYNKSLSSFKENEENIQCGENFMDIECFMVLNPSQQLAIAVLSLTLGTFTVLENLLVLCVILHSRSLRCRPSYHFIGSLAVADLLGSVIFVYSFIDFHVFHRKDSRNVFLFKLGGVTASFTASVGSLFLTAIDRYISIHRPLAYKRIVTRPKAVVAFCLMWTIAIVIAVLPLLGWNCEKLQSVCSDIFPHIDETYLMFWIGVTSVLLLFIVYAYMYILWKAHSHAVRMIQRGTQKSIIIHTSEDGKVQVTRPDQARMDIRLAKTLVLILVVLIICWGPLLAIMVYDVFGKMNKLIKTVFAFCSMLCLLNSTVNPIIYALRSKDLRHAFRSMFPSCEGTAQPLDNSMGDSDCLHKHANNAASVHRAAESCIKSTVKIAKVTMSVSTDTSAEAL

Homo sapiens = organism: Homo sapiens; assay: Selectivity ratio of Ki for human CB1 receptor to Ki for human CB2 receptor
Cannabinoid receptor 2 [3] = molecular target: T1, Cannabinoid receptor 2; assay: Agonist activity at human CB2 receptor expressed in CHO cells assessed as inhibition of forskolin-induced cAMP production at 2 uM relative to control; type: functional, cell-based
Summary of the method: (§2)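 Forskolin-induced cAMP production measured in human CB2-expressing CHO cells. Emax is the maximum inhibition rate of cAMP production at the indicated concentration.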

Mus musculus [4] = assay: AUC in mouse at 30 mg/kg, po; type: ADME, organism-based, Plasma; parameters: dose 30 mg/kg, route oral; settings: in vivo
Mus musculus [5] = assay: Oral bioavailability in mouse at 30 mg/kg; type: ADME, organism-based; settings: in vivo
[6] = Volume of distribution at steady state in mouse at 2 mg/kg, iv; type: ADME, organism-based; parameters: dose 2 mg/kg, route intravenous; settings: in vivo, read-out: Vdss
[7] = Half life in mouse at 2 mg/kg, iv; type: ADME, organism-based; parameters: dose 2 mg/kg, route intravenous; settings: in vivo
Mus musculus [8] = assay: Toxicity in po dosed ICR mouse assessed as decrease in locomotor activity at 100 mg/kg, po; type: organism-based; parameters: dose 100 mg/kg, route oral; settings: in vivo
[9] = Cmax in mouse at 30 mg/kg, po; type: ADME, organism-based; parameters: dose 30 mg/kg, route oral; settings: in vivo
[10] = molecular target: Cannabinoid receptor 2 (Mus musculus) (UniProt P47936); assay: Displacement of [3H]-CP-55,940 from mouse spleen CB2 receptor expressed in CHO cell membranes
Cannabinoid receptor 2 (Mus musculus), sequence (P47936 whole entry): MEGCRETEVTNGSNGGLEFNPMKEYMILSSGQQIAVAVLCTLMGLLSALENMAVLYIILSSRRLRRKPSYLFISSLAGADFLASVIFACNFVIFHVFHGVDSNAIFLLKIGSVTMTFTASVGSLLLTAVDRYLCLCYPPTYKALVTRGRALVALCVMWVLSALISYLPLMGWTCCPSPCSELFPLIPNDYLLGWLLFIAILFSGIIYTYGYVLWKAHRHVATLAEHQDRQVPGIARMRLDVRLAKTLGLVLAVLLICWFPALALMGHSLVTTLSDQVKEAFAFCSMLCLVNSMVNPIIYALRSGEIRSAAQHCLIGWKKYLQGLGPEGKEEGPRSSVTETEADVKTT

Cannabinoid receptor 2 [11] = molecular target: T1, Cannabinoid receptor 2; assay: Agonist activity at human CB2 receptor expressed in CHO cells assessed as inhibition of forskolin-induced cAMP production at 0.2 uM relative to control; type: functional, cell-based; summary of the method: as §2
Mus musculus [12] = assay: Antipruritic activity in ICR mouse assessed as inhibition of compound 48/80-induced scratching-behavior at 100 mg/kg, po administered once before challenge relative to control; type: functional
Summary of the method: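 Female ICR mice had their backs clipped. Compound was given orally once (n = 6) in sesame oil or 0.5% methylcellulose. Scratching bouts at the site by hind paws were counted for 30 min. Result compared with the vehicle group by Dunnett's t-test (p<0.05).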

[13] = Half life in mouse at 1 mg/kg, iv; type: ADME, organism-based; parameters: dose 1 mg/kg, route intravenous; settings: in vivo
[14] = Volume of distribution at steady state in mouse at 1 mg/kg, iv; type: ADME, organism-based; parameters: dose 1 mg/kg, route intravenous; settings: in vivo, read-out: Vdss
Cannabinoid receptor 2 [15] = molecular target: T1, Cannabinoid receptor 2; assay: Agonist activity at human CB2 receptor expressed in CHO cells assessed as inhibition of forskolin-induced cAMP production at 0.02 uM relative to control; type: functional, cell-based; summary of the method: as §2
[16] = Total plasma clearance in mouse at 1 mg/kg, iv; type: ADME, organism-based; parameters: dose 1 mg/kg, route intravenous

| Structure (SMILES) | Ki (Cannabinoid receptor 2 [1]) [nM] | Ki (Cannabinoid receptor 1) [nM] | Ratio Ki (Homo sapiens) | further results |
| --- | --- | --- | --- | --- |
| O=C(NCc1ccccc1)c1cc2c(n(CCCN3CCOCC3)c1=O)CCCCCC2 | 209 | – | – | – |
| CCCCn1c(C)c(C)cc(NS(=O)(=O)c2ccccc2)c1=O | > 5000 | – | – | – |
| CCCCn1c2c(cc(C(=O)NC(C)C)c1=O)CCCCCC2 | 4 | 591 | 148 | IC50 (Cannabinoid receptor 2 [2]): 2.5 nM; Emax (Cannabinoid receptor 2 [3]): 92% |
| CCCCn1c2c(cc(C(=O)NCc3ccccc3)c1=O)CCC2 | 16 | 143 | 8.9 | Emax (Cannabinoid receptor 2 [3]): 83% |
| CCCCn1c2c(cc(C(=O)NC3CCN(C)CC3)c1=O)CCCCCC2 | 147 | – | – | – |
| CCCCn1c(C)c(C)cc(NC(=O)Nc2ccccc2)c1=O | > 5000 | – | – | – |
| CCCCn1c2c(cc(C(=O)NC(C)(C)c3ccccc3)c1=O)CCCCCC2 | – | – | – | IC50 (Cannabinoid receptor 2 [2]): 0.2 nM |
| CCCCn1c2c(cc(C(=O)NCc3ccccc3)c1=O)CCCC2 | 17 | 746 | 44 | IC50 (Cannabinoid receptor 2 [2]): 17 nM; Emax (Cannabinoid receptor 2 [3]): 76% |
| CCCCn1c2c(cc(C(=O)NCc3ccccc3)c1=O)COCC2 | 204 | – | – | – |
| CCCCn1c2c(cc(C(N)=O)c1=O)CCCCCC2 | 40 | > 5000 | > 125 | – |
| CCCCn1c(CC)c(C)cc(C(=O)NCc2ccccc2)c1=O | 20 | 322 | 16 | – |
| CC(C)CCn1c2c(cc(C(=O)NCc3ccccc3)c1=O)CCCCCC2 | 0.9 | 9 | 10 | – |
| CCCCn1c2c(cc(C(=O)NCc3ccccc3)c1=O)CCCCCC2 | – | – | 593 | AUC (Mus musculus [4]): 390 ng·h/mL; F (Mus musculus [5]): 25%; Vd [6]: 2.29 L/kg; half-life [7]: 16.8 min; Activity (Mus musculus [8]): Non-toxic; Cmax [9]: 168 ng/mL; Activity [10]: Active; Emax (Cannabinoid receptor 2 [11]): 100%; inhibition in vivo at 100 mg/kg (Mus musculus [12]): 81% |
| CCCCn1c2c(cc(C(=O)NCCc3ccccc3)c1=O)CCCCCC2 | – | – | 568 | Emax (Cannabinoid receptor 2 [11]): 98% |
| CCCCn1c(C)c(C)cc(C(=O)NCc2ccccc2)c1=O | 66 | 606 | – | – |
| CCCCn1c2c(cc(C(=O)NC3CCCCC3)c1=O)CCCCCC2 | – | – | 95 | IC50 (Cannabinoid receptor 2 [2]): < 0.2 nM; half-life [13]: 18 min; Vd [14]: 0.89 L/kg; Activity [10]: Active; Emax (Cannabinoid receptor 2 [15]): 98%; clearance [16]: 35 mL/min/kg |
